Fewer inactive variants are shown than the library holds.
B1: tRNA (parent)
chain: GUUCCGUUGGCGUAAUGGUAACGCGUCUCCCUCCUAAGGAGAAGACUGCGGGUUCGAGUCCCGUACGGAACG

Variants of: B1
Experiment: yeast fitness relative to wild type (ratio to wild type); higher = fitter; tRNA-Arg(CCU), competitive growth, 37 C, YPD
Method in brief: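 Start and end populations of a pooled competition were compared by 100-nucleotide paired-end sequencing of gene amplicons. The Saccharomyces cerevisiae strains carried tRNA-Arg(CCU) gene variants at the native genomic locus, synthesised with a 3% per-site mutation rate at 69 sites, and competed in YPD at 37°C for 24 hours in six parallel replicates. Darwinian fitness relative to wild type was based on the change in genotype frequencies. Genotypes required ≥ 100 starting reads, and estimates < 0.5 were set to 0.5.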

Row | Variant | yeast fitness
1 | GUUCCGUUGGCGUAAUGGUAACGCGUCUACCUCCUAAGGAGAAGACUGCGGGUUCGAGUCCCGUACCGAACG [C29A G67C] | 0.646
2 | GUUCCGUUGGCGUAAUGGUAACGCGUCUACCUCCUAAGGAGAAGACUGCGGGUUCGAGUCCCGUACAGAACG [C29A G67A] | 0.605
3 | GUUCCGUUGGCGUAAUGGUAACGCGUCUGCCUCCUACGGAGAAGACUGCGGGUUCGAGUCCCAUGCGGAACG [C29G A37C G63A A65G] | ≤ 0.5
4 | GUUCCGUUGGCGUAAUGGUAACGCGUCUACCUCCUAAGGAGAAGACUGCGGGUUCCGGUCCCGUACGUAACG [C29A G56C A57G G68U] | ≤ 0.5
5 | GUUCCGUUGGCGUAAUGGUAACGCGUCUACCUCCUAAGGAGAAGACUGCGGGUUCGAGUACCGUACGGAACG [C29A C60A] | 0.616
6 | GUUCCGUUGGCGUAAUGGUAACGCGUCUACCUCCUAAGGAGAAGACUGCGGGUUCGAGUCCCGUUCAGAACG [C29A A65U G67A] | 0.5
7 | GUUCCGUUGGCGUAAUGGUAACGCGUCUGCCUCCUACGGAGUAGACUGCGGGUUCGGGUCCCGUACAGAACG [C29G A37C A42U A57G G67A] | ≤ 0.5
8 | GUUCCGUUGGCGUAAUGGUAACGCGUCUGCCUCCUUAGGAGGAGACUGCGGGUUAGAGUCCCGUACGGAACG [C29G A36U A42G C55A] | ≤ 0.5
9 | GUUCCGUUGGCGUAAUGGUAACGCGUCUACCUGCUAAGGAGAAGCCUGCGGGUUCGAGUCCCGUACGGAACG [C29A C33G A45C] | 0.543
10 | GUUCCGUUGGCGUAAUGGUAACGCGUCUACCUCCUAAGGAGAAGACCGCGGGUUCGAGUCCCGUACGGAACG [C29A U47C] | 0.713
11 | GUUCCGUUGGCGUAAUGGUAACGCGUCUACCUCCGAAGGAGAAGACUGCGGGUUCGAGUCCCGUACGGAACG [C29A U35G] | ≤ 0.5
12 | GUUCCGUUGGCGUAAUGGUAACGCGUCUACCUCCAAAGGAGAAGACUGCGGGUUCGAGUCCCGUACGGAACG [C29A U35A] | 0.672
13 | GUUCCGUUGGCGUAAUGGUAACGCGUCUACCUCCUAAGGAGAAGAUUGCGGGUUCGAGUCCCGUACGGAACG [C29A C46U] | 0.724
14 | GUUCCGUUGGCGUAAUGGUAACGCGUCUACCUCCAAAGGAGAAGACUGCGGGUUCAAGUCCCAUACGGAACG [C29A U35A G56A G63A] | 0.525
15 | GUUCCGUUGGCGUAAUGGUAACGCGUCUACCUCUUUAGGAGAAGACUGCGGGUUCGAGUCCCGUACGGAACG [C29A C34U A36U] | 0.568
16 | GUUCCGUUGGCGUAAUGGUAACGCGUCUACCCCCUAAGGAGUAGACUGCGGGUUCGAGUCCCGUACGGUACG [C29A U32C A42U A69U] | ≤ 0.5
17 | GUUCCGUUGGCGUAAUGGUAACGCGUCUACCUCCUAAGGAGAAGACUACGGGUUCGAGUCCCGUAUGGAACG [C29A G48A C66U] | ≤ 0.5
18 | GUUCCGUUGGCGUAAUGGUAACGCGUCUACCUCCUAAGGAAACGACUGUGGGUUCGAGUCCCGUACGGAACG [C29A G41A A43C C49U] | ≤ 0.5
19 | GUUCCGUUGGCGUAAUGGUAACGCGUCUACGUCCUAAGGAGAAGACUGAGGGUUGGAGUCCCGUACGGAACG [C29A C31G C49A C55G] | 0.549

Row | Variant | yeast fitness
20 | GUUCCGUUGGCGUAAUGGUAACGCGUCUGCCUCCUAUGGAGAAGACUGCGGGUUCGAGUCCCGUACGGAACG [C29G A37U] | 0.566
21 | GUUCCGUUGGCGUAAUGGUAACGCGUCUACCUCCUAAGGAGAAGACUGCGGGUUCGAGUCCCGUAAGCAACG [C29A C66A G68C] | ≤ 0.5
22 | GUUCCGUUGGCGUAAUGGUAACGCGUCUACCUCCAAAGGAGAAGACUGCGGGUUCAAGUCCCGUACGGAACG [C29A U35A G56A] | 0.741
23 | GUUCCGUUGGCGUAAUGGUAACGCGUCUACCUCCUAAGGAGAAGACUGCGGGUUUGAGUCCCCUACGGAACG [C29A C55U G63C] | ≤ 0.5
24 | GUUCCGUUGGCGUAAUGGUAACGCGUCUAUCUCCUAAGGAGAAGACUACAGGUUCGAGUACCGUACGGAACG [C29A C30U G48A G50A C60A] | ≤ 0.5
25 | GUUCCGUUGGCGUAAUGGUAACGCGUCUACCUCCUAAGGAGAAGACUGCGGGUUCGAGUCCCGUACGGACCG [C29A A70C] | 0.635
26 | GUUCCGUUGGCGUAAUGGUAACGCGUCUACCUCCUAAGGAGAAGACUGCGGGUUCGAGUCCCGUACGGAUCG [C29A A70U] | 0.891
27 | GUUCCGUUGGCGUAAUGGUAACGCGUCUAUCUCCUAAGGAGAAGACUACAGGUUCGAGUCCCGUACGGAACG [C29A C30U G48A G50A] | ≤ 0.5
28 | GUUCCGUUGGCGUAAUGGUAACGCGUCUGCCUCCUACGGAGAAGACUGCGGGUUCGAGUCCCAUACGGAACG [C29G A37C G63A] | ≤ 0.5
29 | GUUCCGUUGGCGUAAUGGUAACGCGUCUACCUCCUAAGGAGAAGACUGCGGGUUUGAGUCCCCCACGGAACG [C29A C55U G63C U64C] | ≤ 0.5
30 | GUUCCGUUGGCGUAAUGGUAACGCGUCUACCUUCUAAGGAGAAGACUGCGGGUUCGAGUCCCGUACAGAACG [C29A C33U G67A] | ≤ 0.5
31 | GUUCCGUUGGCGUAAUGGUAACGCGUCUGCCUCCUAUGGAGAAGAUUGCGGGUUCGAGUCCCGUACGGAACG [C29G A37U C46U] | ≤ 0.5
32 | GUUCCGUUGGCGUAAUGGUAACGCGUCUGCCUCCUAGGGAGAAGACUGCGAGUUAGAGUCCCGUACGGAACG [C29G A37G G51A C55A] | ≤ 0.5
33 | GUUCCGUUGGCGUAAUGGUAACGCGUCUACCACCUAAGGAGAAGACUGCGGGUUCGAGUCCCGUCCGGAACG [C29A U32A A65C] | ≤ 0.5
34 | GUUCCGUUGGCGUAAUGGUAACGCGUCUAUCUGCUAAGGAGAAGAUUGCGGGUUCGAGUCCCGUACGGAACG [C29A C30U C33G C46U] | ≤ 0.5
35 | GUUCCGUUGGCGUAAUGGUAACGCGUCUACCUCCUAAGGAGAAGACUGCGGGUUCGAAUCGCGUACGGAUCG [C29A G58A C61G A70U] | 0.642
36 | GUUCCGUUGGCGUAAUGGUAACGCGUCUACCUCCUAAGGAAACGACUGCGGGUUCGAGUCCCGUACGGCACG [C29A G41A A43C A69C] | ≤ 0.5
37 | GUUCCGUUGGCGUAAUGGUAACGCGUCUGCCUCCUAUGGAGAAGACUGCGGGUUCGAGCCCCGUAGGGAACG [C29G A37U U59C C66G] | 0.687
38 | GUUCCGUUGGCGUAAUGGUAACGCGUCUACCUCGUAAGGAGAAGACUGCGGGUUCGAGUCCCGUACGGAACG [C29A C34G] | ≤ 0.5
